Experimental data from ChEMBL document CHEMBL3091343, “Nicotinamide phosphoribosyltransferase inhibitors, design, preparation, and structure-activity relationship” (J Med Chem, 2013).
Activity calls are given as the source filed them. No cut-off for these calls is given here.

Tests used:
A2780 [1] = test: Antitumor activity against human A2780 cells xenografted in NMRI/nude mouse containing small tumors assessed as tumor growth inhibition at 15 mg/kg, ip bid administered for 10 days measured during compound administration; type: functional, organism-based; set-up: dose 15 mg/kg
In short: (§1)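 A2780 xenografts were dosed i.p. bid at 15 mg/kg. Large tumours (start 500 mm³) were dosed on days 0-4 + 7-11; small tumours (start 100 mm³) on days 0-9. Tumour volume was calculated as width²×length/2 from caliper diameters, and body weight was recorded during treatment. Tumours were followed after treatment up to the maximum allowed size of 1000 mm³.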

HCT-116 [2] = test: Cytotoxicity against APO866-resistant human HCT116 cells assessed as growth inhibition after 72 hrs by WST-1 assay; type: functional, cell-based; settings: HCT-116, 72 h
[3] = Toxicity in ip dosed NMRI mouse assessed as blood cell count administered as bid for 5 days; type: organism-based; settings: in vivo
MCF7 [4] = test: Cytotoxicity against human MCF-7 cells assessed as growth inhibition after 72 hrs by WST-1 assay; type: functional, cell-based; settings: MCF7, 72 h
HCT-116 [5] = test: Cytotoxicity against human HCT116 cells assessed as growth inhibition after 72 hrs by WST-1 assay; type: functional, cell-based; settings: HCT-116, 72 h
A2780 [6] = test: Antitumor activity against human A2780 cells xenografted in NMRI/nude mouse containing small tumors assessed as tumor growth inhibition at 15 mg/kg, ip bid administered for 10 days measured after compound treatment; type: functional, organism-based; set-up: dose 15 mg/kg; in short: as §1
PC-3 = test: Cytotoxicity against human PC3 cells by clonogenic assay; type: functional, cell-based
[7] = Apparent volume of distribution in NMRI mouse at 50 mg/kg, iv; type: ADME, organism-based; set-up: dose 50 mg/kg, route intravenous; settings: in vivo, read-out: Vz
In short: (§2)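 Mouse PK after a single i.v. dose. Plasma proteins were precipitated with acetonitrile containing internal standard (3:1 v/v). Samples were analysed by UPLC-MS/MS on a C18 column at 40°C with an acetonitrile–0.05% formic acid gradient, using positive electrospray MRM. Parameters were derived by non-compartmental analysis.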

A2780 [8] = test: Cytotoxicity against human A2780 cells after 16 hrs by clonogenic assay; type: functional, cell-based; settings: A2780, 16 h
In short: (§3)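 Cells were exposed to compound for the indicated time and then seeded in 3% agar over a sheep erythrocyte feeder layer. Plates were cultured 14–21 days at 37 °C, and colonies were counted with a digital colony counter.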

[9] = Clearance in NMRI mouse at 50 mg/kg, iv; type: ADME, organism-based; set-up: dose 50 mg/kg, route intravenous; settings: in vivo; in short: as §2
[10] = Cytotoxicity against human NYH cells by clonogenic assay; type: functional, cell-based
A2780 [11] = test: Antitumor activity against human A2780 cells xenografted in NMRI/nude mouse assessed as tumor growth inhibition at 15 mg/kg, ip bid administered for 5 days measured at day 14 relative to vehicle-treated control; type: functional; settings: route intraperitoneal
DU-145 = test: Cytotoxicity against human DU145 cells by clonogenic assay; type: functional, cell-based
[12] = Cmax in NMRI mouse at 50 mg/kg, iv; type: ADME, organism-based; set-up: dose 50 mg/kg, route intravenous; settings: in vivo; in short: as §2
[13] = Toxicity in ip dosed NMRI mouse assessed as body weight loss administered as bid for 5 days; type: organism-based; settings: in vivo
MCF7 [14] = test: Cytotoxicity against human MCF7 cells after 24 hrs by clonogenic assay; type: functional, cell-based; settings: MCF7, 24 h; in short: as §3
A2780 [15] = test: Antitumor activity against human A2780 cells xenografted in NMRI/nude mouse containing large tumors assessed as tumor growth inhibition at 15 mg/kg, ip bid administered on day 1 to 4 and day 7 to 11 measured during compound administration; type: functional, organism-based; set-up: dose 15 mg/kg; in short: as §1
MCF7 [16] = test: Cytotoxicity against human MCF7 cells after 96 hrs by clonogenic assay; type: functional, cell-based; settings: MCF7, 96 h; in short: as §3
A2780 [17] = test: Cytotoxicity against human A2780 cells assessed as growth inhibition after 72 hrs by WST-1 assay; type: functional, cell-based; settings: A2780, 72 h
[18] = AUC in NMRI mouse at 50 mg/kg, iv; type: ADME, organism-based; set-up: dose 50 mg/kg, route intravenous; settings: plasma; in short: as §2
[19] = Tmax in NMRI mouse at 50 mg/kg, iv; type: ADME, organism-based; set-up: dose 50 mg/kg, route intravenous; settings: in vivo; in short: as §2
HCT-116 [20] = test: Resistance factor, ratio of IC50 for APO866-resistant human HCT116 cells to IC50 for human HCT116 cells; type: functional
SK-OV-3 = test: Cytotoxicity against human SKOV3 cells by clonogenic assay; type: functional, cell-based
A2780 [21] = test: Antitumor activity against human A2780 cells xenografted in NMRI/nude mouse containing large tumors assessed as tumor growth inhibition at 15 mg/kg, ip bid administered on day 1 to 4 and day 7 to 11 measured after compound treatment; type: functional, organism-based; set-up: dose 15 mg/kg; in short: as §1
Mus musculus [22] = test: Toxicity in human A2780 cells xenografted NMRI/nude mouse containing large tumors assessed as effect on body weight at 15 mg/kg, ip bid administered on day 1 to 4 and day 7 to 11; settings: in vivo
[23] = Half life in NMRI mouse at 50 mg/kg, iv; type: ADME, organism-based; set-up: dose 50 mg/kg, route intravenous; settings: in vivo; in short: as §2
[24] = biological target: Nicotinamide phosphoribosyltransferase (Homo sapiens, UniProt P43490); test: Inhibition of NAMPT in human HepG2 cells using [14C]-nicotinamide/PRPP as substrate assessed as formation of [14C]-nicotinamide mononucleotide after 1 hr by liquid scintillation counting analysis; type: cell-based
Chain of Nicotinamide phosphoribosyltransferase (P43490 whole entry): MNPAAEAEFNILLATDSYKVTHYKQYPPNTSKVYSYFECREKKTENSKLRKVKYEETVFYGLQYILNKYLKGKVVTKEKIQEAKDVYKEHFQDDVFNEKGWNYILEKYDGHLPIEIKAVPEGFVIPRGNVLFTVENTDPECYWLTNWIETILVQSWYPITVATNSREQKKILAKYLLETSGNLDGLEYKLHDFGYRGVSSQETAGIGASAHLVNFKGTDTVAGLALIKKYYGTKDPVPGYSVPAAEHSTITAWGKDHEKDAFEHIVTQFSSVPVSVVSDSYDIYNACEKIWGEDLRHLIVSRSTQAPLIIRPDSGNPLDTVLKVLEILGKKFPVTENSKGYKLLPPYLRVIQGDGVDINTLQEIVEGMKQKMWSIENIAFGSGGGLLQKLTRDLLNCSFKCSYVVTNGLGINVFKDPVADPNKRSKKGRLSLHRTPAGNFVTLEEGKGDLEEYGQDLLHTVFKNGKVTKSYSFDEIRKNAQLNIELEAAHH

Mus musculus [25] = test: Toxicity in human A2780 cells xenografted NMRI/nude mouse containing small tumors assessed as effect on body weight at 15 mg/kg, ip bid administered for 10 days; type: organism-based; set-up: dose 15 mg/kg, route intraperitoneal; settings: in vivo, 240 h; in short: as §1
A2780 [26] = test: Antitumor activity against human A2780 cells xenografted in NMRI/nude mouse assessed as tumor growth inhibition at 0.63 mg/kg, ip bid administered for 5 days measured at day 14 relative to vehicle-treated control; type: functional; settings: route intraperitoneal
In short: (§4)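 A2780 xenografts started from small tumours (about 100 mm³). Dosing was i.p. bid on days 0-4. Tumour volume was estimated as width²×length/2 and compared at day 14 with vehicle-treated animals as T/C%.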

A2780 [27] = test: Antitumor activity against human A2780 cells xenografted in NMRI/nude mouse containing large tumors assessed as tumor growth inhibition at 3 mg/kg, ip bid administered on day 1 to 4 and day 7 to 11 measured during compound administration; type: functional, organism-based; set-up: dose 3 mg/kg
A2780 [28] = test: Cytotoxicity against human A2780 cells after 24 hrs by clonogenic assay; type: functional, cell-based; settings: A2780, 24 h; in short: as §3
A-431 = test: Cytotoxicity against human A431 cells by clonogenic assay; type: functional, cell-based
A2780 [29] = test: Antitumor activity against human A2780 cells xenografted in NMRI/nude mouse assessed as tumor growth inhibition at 2.5 mg/kg, ip bid administered for 5 days measured at day 14 relative to vehicle-treated control; type: functional; settings: route intraperitoneal; in short: as §4
A2780 [30] = test: Ratio of APO866 to compound for antitumor activity against human A2780 cells xenografted in NMRI/nude mouse; type: functional
A2780 [31] = test: Antitumor activity against human A2780 cells xenografted in NMRI/nude mouse assessed as tumor growth inhibition at 1.25 mg/kg, ip bid administered for 5 days measured at day 14 relative to vehicle-treated control; type: functional; settings: route intraperitoneal; in short: as §4
A2780 [32] = test: Antitumor activity against human A2780 cells xenografted in NMRI/nude mouse assessed as tumor growth inhibition at 5 to 10 mg/kg, ip bid administered for 10 days measured during compound administration; type: functional, organism-based
In short: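 Mice bearing large A2780 xenografts were dosed i.p. bid at 5 and 10 mg/kg. Toxic signs were scored as body weight loss and reduced activity level compared with control mice. Tumour volume was estimated as width²×length/2.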

[33] = Cytotoxicity against human W1L2 cells assessed as growth inhibition after 72 hrs by trypan blue assay; type: functional, cell-based; settings: WIL2, 72 h

Structure (SMILES): N#C/N=C(\NCCCCCCS(=O)(=O)N(CCF)OCC1CCCCC1)Nc1ccncc1
- TGI (A2780 [1]): Active
- IC50 (HCT-116 [2]): > 5000 nM
- MTD at 120 h [3]: < 10 mg/kg
- IC50 (MCF7 [4]): 0.1 nM
- IC50 (HCT-116 [5]): 3.6 nM
- TGI (A2780 [6]): inactive
- IC50 (PC-3): 0.35 nM
- Vd [7]: 0.547 L/kg
- IC50 (A2780 [8]): 0.43 nM
- clearance [9]: 17.5 mL/min/kg
- IC50 [10]: 0.05 nM
- T/C (A2780 [11]): 52%
- IC50 (DU-145): 6.39 nM
- Cmax [12]: 78.5 µg/mL
- MTD at 120 h [13]: < 10 mg/kg
- IC50 (MCF7 [14]): > 50 nM
- TGI (A2780 [15]): Active
- IC50 (MCF7 [16]): 0.98 nM
- IC50 (A2780 [17]): 0.052 nM
- AUC [18]: 47500 ng·h/mL
- Tmax [19]: 4.8 min
- Ratio IC50 (HCT-116 [20]): 128
- IC50 (SK-OV-3): 3.4 nM
- TGI (A2780 [21]): inactive
- Activity (Mus musculus [22]): Non-toxic
- half-life [23]: 21.6 min
- IC50 [24]: 3.2 nM
- Activity (Mus musculus [25]): Non-toxic

Structure (SMILES): N#C/N=C(\NCCCCCCS(=O)(=O)N(OCCN1CCOCC1)C1CCCCC1)Nc1ccncc1
- IC50 (HCT-116 [2]): > 5000 nM
- T/C (A2780 [26]): 82%
- IC50 (MCF7 [4]): 0.33 nM
- TGI (A2780 [27]): Active
- IC50 (HCT-116 [5]): 1.9 nM
- IC50 (PC-3): 0.53 nM
- IC50 [10]: 0.3 nM
- IC50 (A2780 [28]): 0.55 nM
- IC50 (A-431): > 50 nM
- IC50 (DU-145): > 50 nM
- IC50 (MCF7 [14]): > 50 nM
- T/C (A2780 [29]): 24%
- Ratio (A2780 [30]): 12
- IC50 (MCF7 [16]): 1.9 nM
- IC50 (A2780 [17]): 0.025 nM
- Ratio IC50 (HCT-116 [20]): 128
- IC50 (SK-OV-3): 9.9 nM
- T/C (A2780 [31]): 40%
- TGI (A2780 [32]): Active

Structure (SMILES): C#CCN(Cc1cc2c(O)nc(C)nc2cc1Br)c1ccc(C(=O)NCc2cccnc2)cc1
- IC50 [33]: 2.8 nM
